Source: ChEMBL document CHEMBL3400112, “Design, syntheses, and pharmacological characterization of 17-cyclopropylmethyl-3,14β-dihydroxy-4,5α-epoxy-6α-(isoquinoline-3'-carboxamido)morphinan analogues as opioid receptor ligands” (Bioorg Med Chem, 2015)
The source made the active and inactive calls. No cut-off for these calls is given here.

Experiments:
[1] = test system: Mus musculus; assay: Antinociceptive activity in Swiss-Webster mouse at 10 mg/kg, sc after 20 mins by warm water tail-flick test relative to control; format: functional; conditions: route subcutaneous
[2] = target: Delta-type opioid receptor (Mus musculus) (UniProt P32300); assay: Agonist activity at mouse DOR expressed in CHO cells after […] by [35S]GTPgammaS binding assay relative to SNC80; format: functional, cell-based
Delta-type opioid receptor (Mus musculus), sequence (P32300 whole entry): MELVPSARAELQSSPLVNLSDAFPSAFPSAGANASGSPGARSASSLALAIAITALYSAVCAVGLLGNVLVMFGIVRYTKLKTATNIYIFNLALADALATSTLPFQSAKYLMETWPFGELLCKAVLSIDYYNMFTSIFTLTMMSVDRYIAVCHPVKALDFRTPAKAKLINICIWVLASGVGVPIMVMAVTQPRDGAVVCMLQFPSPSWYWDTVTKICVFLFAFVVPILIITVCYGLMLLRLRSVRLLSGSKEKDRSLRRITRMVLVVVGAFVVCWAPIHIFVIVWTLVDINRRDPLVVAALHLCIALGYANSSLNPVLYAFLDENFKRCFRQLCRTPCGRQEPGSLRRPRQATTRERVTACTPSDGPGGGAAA

[3] = target: Kappa-type opioid receptor (Mus musculus) (UniProt P33534); assay: Agonist activity at mouse KOR expressed in CHO cells after […] by [35S]GTPgammaS binding assay relative to (+/-)-trans-U50488; format: functional, cell-based
Kappa-type opioid receptor (Mus musculus), sequence (P33534 whole entry): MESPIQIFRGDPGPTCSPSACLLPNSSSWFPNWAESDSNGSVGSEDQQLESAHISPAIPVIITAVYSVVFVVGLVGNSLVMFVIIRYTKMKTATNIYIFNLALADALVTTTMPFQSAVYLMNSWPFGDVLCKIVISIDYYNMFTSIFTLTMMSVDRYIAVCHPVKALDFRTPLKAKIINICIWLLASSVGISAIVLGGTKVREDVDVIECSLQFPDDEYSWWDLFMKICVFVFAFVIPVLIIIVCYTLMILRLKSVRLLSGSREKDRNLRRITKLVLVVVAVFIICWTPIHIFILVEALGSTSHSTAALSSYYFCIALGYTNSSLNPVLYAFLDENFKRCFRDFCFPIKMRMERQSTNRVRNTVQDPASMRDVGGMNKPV

[4] = target: T1, Kappa-type opioid receptor (Mus musculus, UniProt P33534); assay: Agonist activity at mouse KOR expressed in CHO cells after […] by [35S]GTPgammaS binding assay; format: functional, cell-based
T1 sequence (P33534 whole entry): as above

[5] = test system: Mus musculus; assay: Reversal of morphine-induced antinociceptive activity in sc dosed Swiss-Webster mouse administered 5 mins prior to morphine challenge measured after 20 mins by warm water tail-flick test relative to control; format: functional
[6] = target: T2, Delta-type opioid receptor (Mus musculus, UniProt P32300); assay: Agonist activity at mouse DOR expressed in CHO cells after […] by [35S]GTPgammaS binding assay; format: functional, cell-based
T2 sequence (P32300 whole entry): as the sequence (P32300 whole entry) above

[7] = target: T3, Mu-type opioid receptor (Homo sapiens, UniProt P35372); assay: Antagonist activity at human MOR expressed in CHO cells assessed as inhibition of DAMGO-induced increase in intracellular Ca2+ level incubated for 15 mins prior to DAMGO addition by microplate reader analysis; format: functional, cell-based
T3 sequence (P35372 whole entry): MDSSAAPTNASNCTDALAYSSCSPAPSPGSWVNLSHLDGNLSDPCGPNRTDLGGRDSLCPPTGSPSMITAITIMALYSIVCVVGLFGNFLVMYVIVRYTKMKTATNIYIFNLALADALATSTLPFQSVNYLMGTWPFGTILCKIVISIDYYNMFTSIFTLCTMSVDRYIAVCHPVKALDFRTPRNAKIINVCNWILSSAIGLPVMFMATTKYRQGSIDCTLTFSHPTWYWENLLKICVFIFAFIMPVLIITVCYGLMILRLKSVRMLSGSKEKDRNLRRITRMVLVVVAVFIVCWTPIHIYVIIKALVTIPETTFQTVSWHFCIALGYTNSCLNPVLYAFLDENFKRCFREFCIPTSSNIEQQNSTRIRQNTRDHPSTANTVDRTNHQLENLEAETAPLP

[8] = target: T3, Mu-type opioid receptor; assay: Agonist activity at human MOR expressed in CHO cells assessed as increase in intracellular Ca2+ level after 30 mins by microplate reader analysis; format: functional, cell-based
Procedure, shortened: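 Gαqi5-transfected hMOR-CHO cells (DMEM/F12, 10% FBS, hygromycin B, 37 °C/5% CO2), plated 4 h post-transfection, grown 24 h, loaded 30 min with Fluo-4 AM plus probenecid in HBSS:HEPES. Test agent at varying concentrations in triplicate added after 15 s of reading. Fluorescence 494/516 nm over 120 s; at least three independent experiments.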

[9] = test system: Mus musculus; assay: Antinociceptive activity in sc dosed Swiss-Webster mouse after 20 mins by warm water tail-flick test relative to control; format: functional
[10] = target: T1, Kappa-type opioid receptor; assay: Partial agonist activity at mouse KOR expressed in CHO cells after […] by [35S]GTPgammaS binding assay; format: functional, cell-based
[11] = organism: Mus musculus; assay: Selectivity ratio of Ki for mouse KOR to Ki for mouse MOR
[12] = organism: Mus musculus; assay: Selectivity ratio of Ki for mouse DOR to Ki for mouse MOR
[13] = target: Mu-type opioid receptor (Mus musculus) (UniProt P42866); assay: Stimulation of mouse MOR expressed in CHO cells after […] by [35S]GTPgammaS binding assay relative to DAMGO; format: functional, cell-based
Mu-type opioid receptor (Mus musculus), sequence (P42866 whole entry): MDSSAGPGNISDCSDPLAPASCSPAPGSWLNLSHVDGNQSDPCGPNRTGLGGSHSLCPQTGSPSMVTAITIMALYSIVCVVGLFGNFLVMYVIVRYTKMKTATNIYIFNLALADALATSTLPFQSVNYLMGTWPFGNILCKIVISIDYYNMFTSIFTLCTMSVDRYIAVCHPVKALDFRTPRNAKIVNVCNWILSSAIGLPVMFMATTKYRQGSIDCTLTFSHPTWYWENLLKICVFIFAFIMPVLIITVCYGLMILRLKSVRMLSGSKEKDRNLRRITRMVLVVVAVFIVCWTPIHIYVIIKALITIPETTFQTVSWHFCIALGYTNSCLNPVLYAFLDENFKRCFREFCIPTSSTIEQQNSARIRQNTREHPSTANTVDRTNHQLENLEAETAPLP

[14] = target: T1, Kappa-type opioid receptor; assay: Displacement of [3H]diprenorphine from mouse KOR expressed in CHO cells after […]; format: cell-based
[15] = target: T4, Mu-type opioid receptor (Mus musculus, UniProt P42866); assay: Stimulation of mouse MOR expressed in CHO cells after […] by [35S]GTPgammaS binding assay; format: functional, cell-based
T4 sequence (P42866 whole entry): as above

[16] = target: T4, Mu-type opioid receptor; assay: Displacement of [3H]naloxane from mouse MOR expressed in CHO cells after […]; format: cell-based
[17] = test system: Mus musculus; assay: Reversal of morphine-induced antinociceptive activity in Swiss-Webster mouse at 1 mg/kg, sc administered 5 mins prior to morphine challenge measured after 20 mins by warm water tail-flick test relative to control; format: functional
[18] = target: T2, Delta-type opioid receptor; assay: Displacement of [3H]naltrindole from mouse DOR expressed in CHO cells after […]; format: cell-based
[19] = test system: Mus musculus; assay: Induction of escape jumps in Swiss-Webster mouse at 30 mg/kg, sc measured after 3 mins up to 20 mins; format: organism-based; set-up: dose 30 mg/kg, route subcutaneous; conditions: in vivo
Procedure, shortened: (§1)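 After 72 h and 30 min habituation in an observation chamber, withdrawal was precipitated by s.c. test agent. Escape jumps and wet-dog shakes counted over 20 min, starting within 3 min of dosing; at least six mice per dose.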

[20] = test system: Mus musculus; assay: Reversal of morphine-induced antinociceptive activity in Swiss-Webster mouse assessed as wet-dog shakes at 30 to 100 mg/kg, sc measured after 3 mins up to 20 mins; format: functional, organism-based; procedure, shortened: as §1
[21] = organism: Mus musculus; assay: Selectivity ratio of EC50 for mouse DOR to EC50 for mouse MOR
[22] = test system: Mus musculus; assay: Reversal of morphine-induced antinociceptive activity in Swiss-Webster mouse assessed as escape jumps at 30 to 100 mg/kg, sc measured after 3 mins up to 20 mins; format: functional, organism-based; procedure, shortened: as §1
[23] = target: Delta-type opioid receptor (Mus musculus) (UniProt P32300); assay: Agonist activity at mouse DOR expressed in CHO cells after […] by [35S]GTPgammaS binding assay relative to naltrexone; format: functional, cell-based
[24] = test system: Mus musculus; assay: Induction of wet-dog shakes in Swiss-Webster mouse at 30 mg/kg, sc measured after 3 mins up to 20 mins; format: organism-based; set-up: dose 30 mg/kg, route subcutaneous; conditions: in vivo; procedure, shortened: as §1
[25] = organism: Mus musculus; assay: Selectivity ratio of EC50 for mouse KOR to EC50 for mouse MOR

Row | SMILES | Ratio Ki [11] | Ratio Ki [12] | Emax [13] | Ki [14] | EC50 [15] | Ki [16] | Ki [18] | other results
1 | O=C(N[C@H]1CC[C@@]2(O)[C@H]3Cc4ccc(O)c5c4[C@@]2(CCN3CC2CC2)[C@H]1O5)c1ncc2ccccc2c1O | – | – | – | – | – | – | – | MPE [1]: <20%
2 | O=C(N[C@H]1CC[C@@]2(O)[C@H]3Cc4ccc(O)c5c4[C@@]2(CCN3CC2CC2)[C@H]1O5)c1cc2ccccc2cn1 | – | – | – | – | – | – | – | Emax [2]: 53.5%; Emax [3]: 13.1%; EC50 [4]: 10.9 nM; AD50 [5]: 0.45 mg/kg; EC50 [6]: 98.6 nM
3 | Cc1nc(C(=O)N[C@H]2CC[C@@]3(O)[C@H]4Cc5ccc(O)c6c5[C@@]3(CCN4CC3CC3)[C@H]2O6)cc2ccccc12 | – | – | – | – | – | – | – | MPE [1]: <20%
4 | COc1c(C(=O)N[C@H]2CC[C@@]3(O)[C@H]4Cc5ccc(O)c6c5[C@@]3(CCN4CC3CC3)[C@H]2O6)nc(Cl)c2ccccc12 | – | – | – | – | – | – | – | Emax [2]: 54.8%; IC50 [7]: 23.7 nM; inhibition [7]: Dose-dependent effect; Activity [8]: inactive; ED50 [9]: 0.73 mg/kg; EC50 [6]: 32.6 nM; EC50 [10]: 26.4 nM
5 | O=C(N[C@H]1CC[C@@]2(O)[C@H]3Cc4ccc(O)c5c4[C@@]2(CCN3CC2CC2)[C@H]1O5)c1cc2ccc([N+](=O)[O-])cc2cn1 | 16 | 4.5 | 13.4% | 16 nM | 42.7 nM | 3.6 nM | 55.3 nM | Activity [17]: inactive
6 | O=C(Cc1cc2ccccc2cn1)N[C@H]1CC[C@@]2(O)[C@H]3Cc4ccc(O)c5c4[C@@]2(CCN3CC2CC2)[C@H]1O5 | 10 | 0.9 | – | – | – | – | – | –
7 | CN(C)c1ccc2c(c1)CN(C)C(C(=O)N[C@H]1CC[C@@]3(O)[C@H]4Cc5ccc(O)c6c5[C@@]3(CCN4CC3CC3)[C@H]1O6)C2 (some centres not stated) | 2.5 | 2.7 | 26.2% | 4.91 nM | 11.4 nM | 1.79 nM | 4.5 nM | –
8 | O=C(CNC(=O)c1cc2ccccc2cn1)N[C@H]1CC[C@@]2(O)[C@H]3Cc4ccc(O)c5c4[C@@]2(CCN3CC2CC2)[C@H]1O5 | 3.4 | 0.2 | – | – | – | – | – | –
9 | O=C(N[C@H]1CC[C@@]2(O)[C@H]3Cc4ccc(O)c5c4[C@@]2(CCN3CC2CC2)[C@H]1O5)c1ncc2ccccc2n1 | 71 | 4.6 | – | – | – | – | – | –
10 | O=C(N[C@H]1CC[C@@]2(O)[C@H]3Cc4ccc(O)c5c4[C@@]2(CCN3CC2CC2)[C@H]1O5)c1nc(Cl)c2ccccc2c1O | 24 | 25 | – | – | – | – | – | –
11 | O=C(CCc1cc2ccccc2cn1)N[C@H]1CC[C@@]2(O)[C@H]3Cc4ccc(O)c5c4[C@@]2(CCN3CC2CC2)[C@H]1O5 | 12 | 2.4 | – | – | – | – | – | –
12 | N#Cc1nc(C(=O)N[C@H]2CC[C@@]3(O)[C@H]4Cc5ccc(O)c6c5[C@@]3(CCN4CC3CC3)[C@H]2O6)cc2ccccc12 | 131 | 10 | – | – | – | – | – | MPE [1]: 56.9%
13 | O=C(N[C@H]1CC[C@@]2(O)[C@H]3Cc4ccc(O)c5c4[C@@]2(CCN3CC2CC2)[C@H]1O5)c1cc2cc([N+](=O)[O-])ccc2cn1 | 16 | 4.9 | 12.5% | 27.9 nM | 31.5 nM | 5.7 nM | 94.7 nM | Activity [19]: Non-toxic; Activity [20]: inactive; Ratio EC50 [21]: 3.4; Emax [2]: 67.7%; Activity [22]: inactive; IC50 [7]: 2730 nM; inhibition [7]: Dose-dependent effect; Activity [8]: inactive; Emax [3]: 21.1%; EC50 [4]: 62.6 nM; Ratio [23]: 10; AD50 [5]: 0.92 mg/kg; EC50 [6]: 108 nM; MPE ([17]; route subcutaneous): 8.9%; Activity [24]: Non-toxic; Ratio EC50 [25]: 2
14 | CN(C)c1ccc2cc(C(=O)N[C@H]3CC[C@@]4(O)[C@H]5Cc6ccc(O)c7c6[C@@]4(CCN5CC4CC4)[C@H]3O7)ncc2c1 | 16 | 20 | 6.32% | 88 nM | 4.7 nM | 4.4 nM | 68.6 nM | Activity [17]: inactive
15 | COc1cc2cnc(C(=O)N[C@H]3CC[C@@]4(O)[C@H]5Cc6ccc(O)c7c6[C@@]4(CCN5CC4CC4)[C@H]3O7)cc2cc1OC | 5.2 | 4.6 | 14% | 61 nM | 85.2 nM | 13.4 nM | 69.2 nM | –
16 | CN1Cc2ccccc2C[C@H]1C(=O)N[C@H]1CC[C@@]2(O)[C@H]3Cc4ccc(O)c5c4[C@@]2(CCN3CC2CC2)[C@H]1O5 | 3.2 | 2.3 | – | – | – | – | – | –
